Publication PMC5402713 (Pain, 2017)

Key:
[1] = physiological pH, no reference given; cited from earlier work
human ankyrin-like TRPA1 = human ankyrin-like TRPA1 (Homo sapiens, UniProt O75762); test: Selectivity Ca2+ assay in HEKhTRPA1 cells, AITC-stimulated; type: cell-based; conditions: AITC 30 μM; for Inhibition of AITC-induced TRPA1 activation: drug up to 50 μM
In short: (§1)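 Stable HEK293 lines expressing human TRPA1, rat TRPV1 or human TRPM8 were loaded in suspension with Fluo-4/AM (4 μM, 30 min, 37°C) and resuspended in HEPES-buffered saline, pH 7.4. Cells were pre-exposed to test compound in 384-well plates. After baseline reading, cells were stimulated with 30 μM AITC (TRPA1), 2 μM capsaicin (TRPV1) or 300 μM menthol (TRPM8). Background-corrected fluorescence was normalized to initial intensity (F/F₀).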

mouse TRPM3α2 [2] = biological target: T1, mouse TRPM3α2 (Mus musculus, UniProt J9SQF3); type: cell-based; conditions: for Hill coefficient of TRPM3 inhibition: Fluo-4-loaded HEKmTRPM3 cells, PregS-induced Ca2+ signal; for TRPM3 inhibition relative to mefenamic acid: primary screen, data not shown
human TRPM2 = human TRPM2 (Homo sapiens, UniProt O94759); test: H2O2-induced [Ca2+]i signals in HEK cells expressing human TRPM2; type: cell-based; conditions: diclofenac at concentrations above 1 μM, data not shown
mouse TRPM3α2 [3] = biological target: T1, mouse TRPM3α2; test: Whole-cell patch-clamp of TRPM3 currents in HEKmTRPM3 cells; type: cell-based
human TRPM8 = human TRPM8 (Homo sapiens, UniProt Q7Z2W7); test: Selectivity Ca2+ assay in HEKhTRPM8 cells, menthol-stimulated; type: cell-based; conditions: menthol 300 μM, drug up to 50 μM
In short: as §1

TRPA1 = conditions: read-out: EC50 of TRPA1 activation; cited from earlier work
rat TRPV1 = rat TRPV1 (Rattus norvegicus, UniProt O35433); test: Selectivity Ca2+ assay in HEKrTRPV1 cells, capsaicin-stimulated; type: cell-based; conditions: capsaicin 2 μM, drug up to 50 μM
In short: as §1

[4] = cited from earlier work
C57BL/6J mice [5] = test: Hot plate test; type: in vivo, mouse; conditions: 52°C
In short: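 Male C57BL/6J mice were placed on a 52°C hot plate 20 min after i.p. test compound (0.5, 2, 10 mg·kg⁻¹ in 0.5% Tween 20) or vehicle. Latency to the first nocifensive hind-paw response was recorded, with a 45 s cutoff. Mean ± SEM; one-way ANOVA.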

C57BL/6J mice [6] = test: Tail immersion test; type: in vivo, mouse; conditions: primidone 1 mg·kg^−1 i.p., 48°C
In short: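 Tail immersion in male C57BL/6J mice given test compound at 1 mg·kg⁻¹ i.p. or vehicle (0.5% Tween 20). Each mouse was restrained in a 50 mL conical tube, and the distal half of the tail was dipped in water at 48.0 ± 0.5°C. Latency to vigorous tail flexion was recorded, with a 15 s cutoff. n = 10 each; mean ± SEM.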

C57BL/6J mice [7] = test: CFA-induced inflammatory thermal hyperalgesia, hot plate; type: in vivo, mouse; conditions: primidone 1 mg·kg^−1 i.p., 24 hours after CFA
C57BL/6J mice [8] = test: Pregnenolone sulfate-induced chemical pain in mice; type: in vivo, mouse; conditions: for Nociception as duration per single response, compared with controls: data not shown
In short: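 Mice received i.p. test compound (0.5, 2, 10 mg·kg⁻¹, suspended in 0.5% Tween 20) or vehicle. After 20 min, 5 nmol PregS (in sterile water, 10 μL total) was injected into the right hind paw. Over 180 s, observers recorded latency to the first response, number of responses and total duration of licking, lifting and shaking. n = 8 each; mean ± SEM; one-way ANOVA.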

human TRPM3α2 = human TRPM3α2 (Homo sapiens, UniProt Q9HCF6); type: cell-based; conditions: qualitative; PregS 35 μM, primidone 25 μM
In short: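 HEK293 cells were grown in MEM with Earle's salts, 10% FCS, 2 mM L-glutamine and penicillin/streptomycin. 1–2 days after seeding, they were transfected with 2 μg plasmid encoding human TRPM3α2 C-terminally fused to YFP and used 2 days later. For [Ca²⁺]i measurement, 35 μM PregS and 25 μM test compound were added sequentially. Nontransfected HEK293 cells served as control.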

mouse TRPM3α2 [9] = biological target: T1, mouse TRPM3α2; type: cell-based; conditions: 10 μM primidone, temperature 22 to 37°C, Fura-2
C57BL/6J mice [10] = test: Exploratory motor activity; type: in vivo, mouse; conditions: primidone 10 mg·kg^−1 i.p., after 120 minutes
In short: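 Male C57BL/6J mice, 10–12 weeks old. Test compound was suspended in 0.5% Tween 20, which also served as vehicle control, and given i.p. Travelled distance in an opaque open-field box was video-tracked for 5 min, both immediately before the hot plate test and 120 min after dosing. n = 10 each; mean ± SEM; one-way ANOVA.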

rat DRG neurones = test: Single-cell Fura-2 [Ca2+]i measurement in isolated rat DRG neurones; type: cell-based; conditions: 10 μM primidone

human ankyrin-like TRPA1, sequence (O75762 whole entry): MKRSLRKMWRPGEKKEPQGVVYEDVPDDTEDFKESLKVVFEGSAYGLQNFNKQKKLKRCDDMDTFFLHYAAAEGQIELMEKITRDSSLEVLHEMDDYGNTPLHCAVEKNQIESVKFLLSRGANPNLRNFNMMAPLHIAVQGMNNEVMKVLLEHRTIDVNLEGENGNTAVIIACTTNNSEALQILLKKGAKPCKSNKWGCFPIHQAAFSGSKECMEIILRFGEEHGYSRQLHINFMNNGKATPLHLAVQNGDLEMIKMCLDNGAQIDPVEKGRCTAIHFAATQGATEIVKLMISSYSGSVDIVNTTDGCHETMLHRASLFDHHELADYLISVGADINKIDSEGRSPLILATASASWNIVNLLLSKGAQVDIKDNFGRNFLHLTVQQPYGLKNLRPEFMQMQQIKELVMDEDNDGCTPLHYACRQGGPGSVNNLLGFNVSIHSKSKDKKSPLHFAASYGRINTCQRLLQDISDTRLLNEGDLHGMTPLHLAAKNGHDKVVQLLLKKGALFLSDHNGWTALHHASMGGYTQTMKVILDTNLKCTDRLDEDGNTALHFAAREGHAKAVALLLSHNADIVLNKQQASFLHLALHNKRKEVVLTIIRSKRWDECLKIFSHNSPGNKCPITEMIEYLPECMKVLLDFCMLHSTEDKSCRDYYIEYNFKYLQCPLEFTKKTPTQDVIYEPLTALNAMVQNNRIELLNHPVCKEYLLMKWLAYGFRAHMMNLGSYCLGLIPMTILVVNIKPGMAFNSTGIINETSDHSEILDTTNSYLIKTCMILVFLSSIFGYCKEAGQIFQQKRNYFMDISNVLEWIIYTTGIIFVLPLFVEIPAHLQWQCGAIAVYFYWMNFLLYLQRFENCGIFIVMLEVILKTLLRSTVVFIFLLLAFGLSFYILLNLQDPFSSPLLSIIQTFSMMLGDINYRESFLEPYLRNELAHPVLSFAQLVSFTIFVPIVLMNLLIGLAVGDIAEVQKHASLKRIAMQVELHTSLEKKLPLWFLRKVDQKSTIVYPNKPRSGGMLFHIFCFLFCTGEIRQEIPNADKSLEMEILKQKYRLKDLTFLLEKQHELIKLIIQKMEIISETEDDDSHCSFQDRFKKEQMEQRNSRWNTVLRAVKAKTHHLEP
T1 sequence (J9SQF3 1-1709 isoform J9SQF3-12): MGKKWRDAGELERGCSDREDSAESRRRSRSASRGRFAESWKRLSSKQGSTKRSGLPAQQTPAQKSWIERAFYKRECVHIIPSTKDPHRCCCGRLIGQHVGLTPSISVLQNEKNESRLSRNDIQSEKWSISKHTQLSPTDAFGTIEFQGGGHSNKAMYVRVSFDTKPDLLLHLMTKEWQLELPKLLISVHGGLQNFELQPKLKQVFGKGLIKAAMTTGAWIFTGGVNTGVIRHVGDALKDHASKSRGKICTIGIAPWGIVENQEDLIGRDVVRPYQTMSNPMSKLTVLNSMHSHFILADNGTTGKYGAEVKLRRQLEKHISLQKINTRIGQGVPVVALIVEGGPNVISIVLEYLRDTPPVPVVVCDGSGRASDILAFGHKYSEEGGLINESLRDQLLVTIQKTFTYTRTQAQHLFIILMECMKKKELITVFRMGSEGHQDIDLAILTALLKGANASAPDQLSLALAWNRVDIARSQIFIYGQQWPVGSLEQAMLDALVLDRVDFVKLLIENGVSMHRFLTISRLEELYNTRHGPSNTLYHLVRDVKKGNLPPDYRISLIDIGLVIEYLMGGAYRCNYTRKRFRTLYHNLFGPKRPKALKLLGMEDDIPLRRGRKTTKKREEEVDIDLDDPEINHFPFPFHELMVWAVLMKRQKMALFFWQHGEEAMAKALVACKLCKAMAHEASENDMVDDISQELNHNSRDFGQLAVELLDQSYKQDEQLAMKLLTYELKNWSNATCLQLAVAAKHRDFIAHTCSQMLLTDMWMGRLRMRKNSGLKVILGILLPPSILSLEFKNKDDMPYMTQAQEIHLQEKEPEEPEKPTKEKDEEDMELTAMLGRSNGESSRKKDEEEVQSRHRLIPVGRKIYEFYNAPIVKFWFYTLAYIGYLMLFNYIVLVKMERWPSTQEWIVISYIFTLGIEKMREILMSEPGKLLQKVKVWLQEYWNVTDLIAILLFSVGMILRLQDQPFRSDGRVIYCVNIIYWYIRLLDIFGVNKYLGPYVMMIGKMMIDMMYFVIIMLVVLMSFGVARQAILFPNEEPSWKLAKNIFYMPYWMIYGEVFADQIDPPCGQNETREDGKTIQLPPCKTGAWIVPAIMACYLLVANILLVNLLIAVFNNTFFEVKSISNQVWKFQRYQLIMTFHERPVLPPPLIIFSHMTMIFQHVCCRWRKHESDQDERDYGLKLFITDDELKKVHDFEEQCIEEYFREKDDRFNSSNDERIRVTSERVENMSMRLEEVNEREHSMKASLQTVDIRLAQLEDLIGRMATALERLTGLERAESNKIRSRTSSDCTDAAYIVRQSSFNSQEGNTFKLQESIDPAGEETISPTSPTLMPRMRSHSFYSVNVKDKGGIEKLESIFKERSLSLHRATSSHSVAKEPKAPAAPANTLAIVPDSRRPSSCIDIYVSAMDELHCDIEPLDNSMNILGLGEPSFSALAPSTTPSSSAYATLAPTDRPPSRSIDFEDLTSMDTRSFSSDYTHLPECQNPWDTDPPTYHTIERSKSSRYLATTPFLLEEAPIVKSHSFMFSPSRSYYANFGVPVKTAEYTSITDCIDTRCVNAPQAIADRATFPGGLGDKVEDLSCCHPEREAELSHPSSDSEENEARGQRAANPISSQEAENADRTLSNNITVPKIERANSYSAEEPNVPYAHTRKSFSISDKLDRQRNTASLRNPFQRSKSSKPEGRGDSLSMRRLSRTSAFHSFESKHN
human TRPM8, sequence (Q7Z2W7 whole entry): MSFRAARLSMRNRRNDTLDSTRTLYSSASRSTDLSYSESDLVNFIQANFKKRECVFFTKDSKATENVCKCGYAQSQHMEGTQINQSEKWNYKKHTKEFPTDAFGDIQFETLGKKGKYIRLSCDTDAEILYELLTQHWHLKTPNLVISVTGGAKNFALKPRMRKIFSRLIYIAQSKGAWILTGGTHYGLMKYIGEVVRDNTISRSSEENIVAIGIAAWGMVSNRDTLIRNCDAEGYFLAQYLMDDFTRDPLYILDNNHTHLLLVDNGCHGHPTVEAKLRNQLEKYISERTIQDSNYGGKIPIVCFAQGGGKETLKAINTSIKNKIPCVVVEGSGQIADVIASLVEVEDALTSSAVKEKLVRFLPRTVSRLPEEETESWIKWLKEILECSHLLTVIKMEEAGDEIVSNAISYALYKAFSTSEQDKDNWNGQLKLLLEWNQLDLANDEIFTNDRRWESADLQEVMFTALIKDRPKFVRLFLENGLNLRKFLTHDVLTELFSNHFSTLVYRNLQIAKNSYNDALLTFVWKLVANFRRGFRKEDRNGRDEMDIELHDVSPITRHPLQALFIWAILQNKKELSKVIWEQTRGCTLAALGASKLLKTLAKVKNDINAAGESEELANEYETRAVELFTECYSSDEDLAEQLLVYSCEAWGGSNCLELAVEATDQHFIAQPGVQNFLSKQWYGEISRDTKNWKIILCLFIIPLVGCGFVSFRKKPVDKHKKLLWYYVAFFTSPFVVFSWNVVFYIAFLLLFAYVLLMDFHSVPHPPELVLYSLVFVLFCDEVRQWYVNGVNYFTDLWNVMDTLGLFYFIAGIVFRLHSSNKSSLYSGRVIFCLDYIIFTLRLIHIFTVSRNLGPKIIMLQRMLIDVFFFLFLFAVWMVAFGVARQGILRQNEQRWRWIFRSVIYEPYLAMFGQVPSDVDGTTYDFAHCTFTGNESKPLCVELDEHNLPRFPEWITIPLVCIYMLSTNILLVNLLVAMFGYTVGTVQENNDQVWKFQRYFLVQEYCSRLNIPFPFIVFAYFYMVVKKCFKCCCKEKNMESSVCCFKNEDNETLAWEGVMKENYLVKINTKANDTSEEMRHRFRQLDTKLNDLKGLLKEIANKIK
rat TRPV1, sequence (O35433 whole entry): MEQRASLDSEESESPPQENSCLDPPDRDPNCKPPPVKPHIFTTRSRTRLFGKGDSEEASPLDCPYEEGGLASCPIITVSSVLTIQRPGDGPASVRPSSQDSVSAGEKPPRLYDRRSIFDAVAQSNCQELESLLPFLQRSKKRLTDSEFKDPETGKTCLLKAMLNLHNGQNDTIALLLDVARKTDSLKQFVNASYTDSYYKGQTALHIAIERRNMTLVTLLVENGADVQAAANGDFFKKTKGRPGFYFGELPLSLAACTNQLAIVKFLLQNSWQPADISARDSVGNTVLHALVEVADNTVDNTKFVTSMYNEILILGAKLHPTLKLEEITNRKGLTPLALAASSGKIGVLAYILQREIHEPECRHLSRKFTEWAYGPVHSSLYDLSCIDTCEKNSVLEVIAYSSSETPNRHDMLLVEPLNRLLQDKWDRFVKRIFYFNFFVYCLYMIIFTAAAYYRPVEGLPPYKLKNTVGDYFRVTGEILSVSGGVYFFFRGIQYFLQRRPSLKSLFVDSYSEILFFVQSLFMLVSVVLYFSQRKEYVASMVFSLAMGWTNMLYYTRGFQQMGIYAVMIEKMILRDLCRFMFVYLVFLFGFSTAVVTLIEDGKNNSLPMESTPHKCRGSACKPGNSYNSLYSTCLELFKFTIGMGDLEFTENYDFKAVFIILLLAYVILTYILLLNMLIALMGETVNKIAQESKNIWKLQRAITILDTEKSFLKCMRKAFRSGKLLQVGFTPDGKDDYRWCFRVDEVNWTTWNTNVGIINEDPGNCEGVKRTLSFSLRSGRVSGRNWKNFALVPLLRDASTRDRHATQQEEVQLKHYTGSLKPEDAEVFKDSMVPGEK

SMILES: O=C(O)Cc1ccccc1Nc1c(Cl)cccc1Cl [diclofenac]
- Share of deprotonized, negatively charged microspecies [1]: > 99%
- Attenuation of responses to AITC stimulation (human ankyrin-like TRPA1; diclofenac at concentrations higher than 50 μM): about 50%
- Hill coefficient of TRPM3 inhibition (mouse TRPM3α2 [2]): 1.2 ± 0.1
- Inhibition of H2O2-induced [Ca2+]i signals (human TRPM2): partial inhibition
- Effect on PregS-induced inward and outward currents (mouse TRPM3α2 [3]; 25 μM diclofenac in bath, 35 μM PregS): almost completely abolished
- Effect of intracellularly perfused drug on PregS-induced currents (mouse TRPM3α2 [3]; 25 μM diclofenac in pipette solution): did not prevent PregS-induced currents
- inhibition at 5 µM (mouse TRPM3α2 [3]; read-out: Inhibition of depolarizing inward currents): ~70%
- Inhibition of menthol-induced TRPM8 activation (human TRPM8): almost unaffected
- EC50 (TRPA1): 210 µM

SMILES: O=C(O)c1ccccc1Nc1cccc(C(F)(F)F)c1 [flufenamic acid]
- TRPM3 inhibition relative to mefenamic acid (mouse TRPM3α2 [2]): less potent and poorly specific TRPM3 inhibitors

SMILES: CNCCCC12CCC(c3ccccc31)c1ccccc12 [maprotiline]
- Inhibition of AITC-induced TRPA1 activation (human ankyrin-like TRPA1): no apparent inhibition
- Inhibition of menthol-induced TRPM8 activation (human TRPM8): no apparent inhibition
- Inhibition of capsaicin-induced TRPV1 activation (rat TRPV1): no apparent inhibition

SMILES: CCC1(c2ccccc2)C(=O)NC(=O)NC1=O [phenobarbital]
- Plasma concentration of the major active metabolite during primidone therapy [4]: 15 to 40 µM

SMILES: CCC1(c2ccccc2)C(=O)NCNC1=O [primidone]
- Response latency on the hot plate (C57BL/6J mice [5]; primidone 10 mg·kg^−1 i.p.): did not differ from controls
- Response latency on the hot plate (C57BL/6J mice [5]; primidone 0.5 and 2 mg·kg^−1 i.p.): prolonged the response latency
- Latency to tail withdrawal (C57BL/6J mice [6]): prolonged the latency to tail withdrawal
- Inhibition of AITC-induced TRPA1 activation (human ankyrin-like TRPA1): no apparent inhibition
- Therapeutic plasma concentrations [4]: 20 to 50 µM
- Plasma protein binding ([4]; no reference given): less than 10%
- Relative distribution volume ([4]; no reference given): 0.6 L/kg
- IC50 (mouse TRPM3α2 [2]): ~0.6 µM
- Hill coefficient of TRPM3 inhibition (mouse TRPM3α2 [2]): 1.4 ± 0.2
- CFA-induced sensitization, hot plate latency (C57BL/6J mice [7]): prevented the signs of CFA-induced sensitization
- Latency and total response duration to PregS-induced pain (C57BL/6J mice [8]; primidone 0.5 mg·kg^−1 i.p., 20 minutes before PregS 5 nmol i.pl.): significant antinociception
- Nociception as duration per single response, compared with controls (C57BL/6J mice [8]; primidone 0.5 mg·kg^−1 i.p.): significantly reduced
- Nociception as duration per single response, compared with controls (C57BL/6J mice [8]; primidone 10 mg·kg^−1 i.p.): intensified
- Number of responses to PregS (C57BL/6J mice [8]; primidone 0.5, 2 and 10 mg·kg^−1 i.p.): not altered
- Effect on PregS-induced responses at the human TRPM3 channel (human TRPM3α2): confirmed the effectiveness
- Effect on omega pore-like currents evoked by coapplied PregS and clotrimazole (mouse TRPM3α2 [3]; 10 μM primidone, 40 μM PregS and 10 μM clotrimazole): inhibited
- Effect on PregS-induced inward currents (mouse TRPM3α2 [3]; 3 and 5 μM primidone, 35 μM PregS): almost completely abolished
- Potency to block TRPM3 currents (mouse TRPM3α2 [3]; electrophysiological recordings): submicromolar potency
- Effect on [Ca2+]i during heat-induced TRPM3 activation (mouse TRPM3α2 [9]): rapid and reversible decrease in [Ca^2+]i
- Inhibition of menthol-induced TRPM8 activation (human TRPM8): no apparent inhibition
- Inhibition of capsaicin-induced TRPV1 activation (rat TRPV1): no apparent inhibition
- Exploratory activity (travelled distance) (C57BL/6J mice [10]): slight reduction of exploratory activity
- Inhibition of [Ca2+]i responses of capsaicin treatment (rat DRG neurones; 2 μM capsaicin, data not shown): not discernibly inhibited
- Effect on [Ca2+]i in PregS-responsive DRG neurones (rat DRG neurones; PregS 35 μM): immediate decrease in [Ca^2+]i

SMILES: Cc1c(Cl)cccc1Nc1ccccc1C(=O)O [tolfenamic acid]
- TRPM3 inhibition relative to mefenamic acid (mouse TRPM3α2 [2]): less potent and poorly specific TRPM3 inhibitors
